Results on seven molecules are retold here after ChEMBL document CHEMBL2157935, “Synthesis and properties of cationic 2'-O-[N-(4-aminobutyl)carbamoyl] modified oligonucleotides” (Bioorg Med Chem Lett, 2012).

By ΔTm is commonly meant the change in melting temperature against a reference sample.

The test system of data set [1] is Nucleic Acid. In words: Binding affinity to RNA 3'-CAUGGAAAGGCC-5' assessed as melting temperature. Format: nucleic-acid assay.
Data set [2] deals with Nucleic Acid. In words: Binding affinity to RNA 3'-CAUGGGAAGGCC-5' assessed as melting temperature. It is filed as nucleic-acid assay.
Data set [3] has as its system Nucleic Acid. Nature of the data set: Binding affinity to RNA 3'-CAUGGUAAGGCC-5' assessed as melting temperature. Format: nucleic-acid assay.
The subject of data set [4] is Nucleic Acid. Nature of the data set: Binding affinity to RNA 3'-CAUGGCAAGGCC-5' assessed as melting temperature. Format: nucleic-acid assay.
Data set [5] deals with Nucleic Acid. Nature of the data set: Binding affinity to RNA 3'-CAUGGAAAGGCC-5' assessed as change in melting temperature. Format: nucleic-acid assay.
A short description of data set [6]: Chemical stability in presence of snake venom phosphodiesterase at 50 uM and pH 8.4. Format: physicochemical. To be noted: buffer. The method, boiled down: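 Oligonucleotides (50 μM) incubated at 37 °C in 50 mM Tris-HCl (pH 8.5) with 72 mM NaCl, 14 mM MgCl2 and 2.5 × 10^-4 U/ml snake venom phosphodiesterase; hydrolysis followed over time.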

As for `CO[C@@H]1[C@H](OP(=O)(O)OC[C@H]2O[C@@H](n3ccc(=O)[nH]c3=O)[C@H](OC(N)=O)[C@@H]2OP(=O)(O)OC[C@H]2O[C@@H](n3ccc(=O)[nH]c3=O)[C@H](OC)[C@@H]2OP(=O)(O)OC[C@H]2O[C@@H](n3ccc(=O)[nH]c3=O)[C@H](OC(N)=O)[C@@H]2OP(=O)(O)OC[C@H]2O[C@@H](n3ccc(N)nc3=O)[C@H](OC)[C@@H]2OP(=O)(O)OC[C@H]2O[C@@H](n3ccc(N)nc3=O)[C@H](OC)[C@@H]2OP(=O)(O)OC[C@H]2O[C@@H](n3cnc4c(=O)[nH]c(N)nc43)[C@H](OC)[C@@H]2OP(=O)(O)OC[C@H]2O[C@@H](n3cnc4c(=O)[nH]c(N)nc43)[C@H](OC)[C@@H]2O)[C@@H](COP(=O)(O)O[C@H]2[C@@H](OC)[C@H](n3ccc(N)nc3=O)O[C@@H]2COP(=O)(O)O[C@H]2[C@@H](OC)[C@H](n3cnc4c(N)ncnc43)O[C@@H]2COP(=O)(O)O[C@H]2[C@@H](OC)[C@H](n3ccc(=O)[nH]c3=O)O[C@@H]2COP(=O)(O)O[C@H]2[C@@H](OC)[C@H](n3cnc4c(=O)[nH]c(N)nc43)O[C@@H]2CO)O[C@H]1n1ccc(N)nc1=O`, the Tm with Nucleic Acid [1] came out at 43 °C.

`CO[C@@H]1[C@H](OP(=O)(O)OC[C@H]2O[C@@H](n3ccc(=O)[nH]c3=O)[C@H](OC)[C@@H]2OP(=O)(O)OC[C@H]2O[C@@H](n3ccc(=O)[nH]c3=O)[C@H](OC)[C@@H]2OP(=O)(O)OC[C@H]2O[C@@H](n3ccc(=O)[nH]c3=O)[C@H](OC)[C@@H]2OP(=O)(O)OC[C@H]2O[C@@H](n3ccc(N)nc3=O)[C@H](OC)[C@@H]2OP(=O)(O)OC[C@H]2O[C@@H](n3ccc(N)nc3=O)[C@H](OC)[C@@H]2OP(=O)(O)OC[C@H]2O[C@@H](n3cnc4c(=O)[nH]c(N)nc43)[C@H](OC)[C@@H]2OP(=O)(O)OC[C@H]2O[C@@H](n3cnc4c(=O)[nH]c(N)nc43)[C@H](OC)[C@@H]2O)[C@@H](COP(=O)(O)O[C@H]2[C@@H](OC)[C@H](n3ccc(N)nc3=O)O[C@@H]2COP(=O)(O)O[C@H]2[C@@H](OC)[C@H](n3cnc4c(N)ncnc43)O[C@@H]2COP(=O)(O)O[C@H]2[C@@H](OC)[C@H](n3ccc(=O)[nH]c3=O)O[C@@H]2COP(=O)(O)O[C@H]2[C@@H](OC)[C@H](n3cnc4c(=O)[nH]c(N)nc43)O[C@@H]2CO)O[C@H]1n1ccc(N)nc1=O`: the values for the Tm in the data set with Nucleic Acid [2], in the data set on Nucleic Acid [3] and in the data set on Nucleic Acid [4] were 63 °C, 58 °C and 57 °C, respectively.

In the case of `CO[C@@H]1[C@H](OP(=O)(O)OC[C@H]2O[C@@H](n3ccc(=O)[nH]c3=O)[C@H](OC)[C@@H]2OP(=O)(O)OC[C@H]2O[C@@H](n3ccc(=O)[nH]c3=O)[C@H](OC)[C@@H]2OP(=O)(O)OC[C@H]2O[C@@H](n3ccc(=O)[nH]c3=O)[C@H](OC(N)=O)[C@@H]2OP(=O)(O)OC[C@H]2O[C@@H](n3ccc(N)nc3=O)[C@H](OC)[C@@H]2OP(=O)(O)OC[C@H]2O[C@@H](n3ccc(N)nc3=O)[C@H](OC)[C@@H]2OP(=O)(O)OC[C@H]2O[C@@H](n3cnc4c(=O)[nH]c(N)nc43)[C@H](OC)[C@@H]2OP(=O)(O)OC[C@H]2O[C@@H](n3cnc4c(=O)[nH]c(N)nc43)[C@H](OC)[C@@H]2O)[C@@H](COP(=O)(O)O[C@H]2[C@@H](OC)[C@H](n3ccc(N)nc3=O)O[C@@H]2COP(=O)(O)O[C@H]2[C@@H](OC)[C@H](n3cnc4c(N)ncnc43)O[C@@H]2COP(=O)(O)O[C@H]2[C@@H](OC(N)=O)[C@H](n3ccc(=O)[nH]c3=O)O[C@@H]2COP(=O)(O)O[C@H]2[C@@H](OC)[C@H](n3cnc4c(=O)[nH]c(N)nc43)O[C@@H]2CO)O[C@H]1n1ccc(N)nc1=O`, in the data set on Nucleic Acid [1], the Tm was 47 °C.

In the case of `CO[C@@H]1[C@H](OP(=O)(O)OC[C@H]2O[C@@H](n3ccc(=O)[nH]c3=O)[C@H](OC(=O)NCCCCN)[C@@H]2OP(=O)(O)OC[C@H]2O[C@@H](n3ccc(=O)[nH]c3=O)[C@H](OC)[C@@H]2OP(=O)(O)OC[C@H]2O[C@@H](n3ccc(=O)[nH]c3=O)[C@H](OC)[C@@H]2OP(=O)(O)OC[C@H]2O[C@@H](n3ccc(N)nc3=O)[C@H](OC)[C@@H]2OP(=O)(O)OC[C@H]2O[C@@H](n3ccc(N)nc3=O)[C@H](OC)[C@@H]2OP(=O)(O)OC[C@H]2O[C@@H](n3cnc4c(=O)[nH]c(N)nc43)[C@H](OC)[C@@H]2OP(=O)(O)OC[C@H]2O[C@@H](n3cnc4c(=O)[nH]c(N)nc43)[C@H](OC)[C@@H]2O)[C@@H](COP(=O)(O)O[C@H]2[C@@H](OC)[C@H](n3ccc(N)nc3=O)O[C@@H]2COP(=O)(O)O[C@H]2[C@@H](OC)[C@H](n3cnc4c(N)ncnc43)O[C@@H]2COP(=O)(O)O[C@H]2[C@@H](OC)[C@H](n3ccc(=O)[nH]c3=O)O[C@@H]2COP(=O)(O)O[C@H]2[C@@H](OC)[C@H](n3cnc4c(=O)[nH]c(N)nc43)O[C@@H]2CO)O[C@H]1n1ccc(N)nc1=O`, the ΔTm in the data set with Nucleic Acid [5] was 4 °C. Also, the Tm with Nucleic Acid [2] worked out at 68 °C; with Nucleic Acid [1], 69 °C; in the data set with Nucleic Acid [3] it was 59 °C; in the data set with Nucleic Acid [4], 57 °C.

On to `CO[C@@H]1[C@H](OP(=O)(O)OC[C@H]2O[C@@H](n3ccc(=O)[nH]c3=O)[C@H](OC(=O)NCCCCN)[C@@H]2OP(=O)(O)OC[C@H]2O[C@@H](n3ccc(=O)[nH]c3=O)[C@H](OC)[C@@H]2OP(=O)(O)OC[C@H]2O[C@@H](n3ccc(=O)[nH]c3=O)[C@H](OC(=O)NCCCCN)[C@@H]2OP(=O)(O)OC[C@H]2O[C@@H](n3ccc(N)nc3=O)[C@H](OC)[C@@H]2OP(=O)(O)OC[C@H]2O[C@@H](n3ccc(N)nc3=O)[C@H](OC)[C@@H]2OP(=O)(O)OC[C@H]2O[C@@H](n3cnc4c(=O)[nH]c(N)nc43)[C@H](OC)[C@@H]2OP(=O)(O)OC[C@H]2O[C@@H](n3cnc4c(=O)[nH]c(N)nc43)[C@H](OC)[C@@H]2O)[C@@H](COP(=O)(O)O[C@H]2[C@@H](OC)[C@H](n3ccc(N)nc3=O)O[C@@H]2COP(=O)(O)O[C@H]2[C@@H](OC)[C@H](n3cnc4c(N)ncnc43)O[C@@H]2COP(=O)(O)O[C@H]2[C@@H](OC)[C@H](n3ccc(=O)[nH]c3=O)O[C@@H]2COP(=O)(O)O[C@H]2[C@@H](OC)[C@H](n3cnc4c(=O)[nH]c(N)nc43)O[C@@H]2CO)O[C@H]1n1ccc(N)nc1=O`, for which the thermal shift (ΔTm) in the data set with Nucleic Acid [5] is 18 °C. Besides, the Tm in the data set on Nucleic Acid [1] turned out to be 61 °C.

With `Cc1cn([C@H]2C[C@H](O)[C@@H](COP(=O)(O)O[C@H]3[C@@H](OC(=O)NCCCCN)[C@H](n4ccc(=O)[nH]c4=O)O[C@@H]3COP(=O)(O)O[C@H]3[C@@H](OC(=O)NCCCCN)[C@H](n4ccc(=O)[nH]c4=O)O[C@@H]3CO)O2)c(=O)[nH]c1=O`, the Stability entry in data set [6] was “Stable”.

`CO[C@@H]1[C@H](OP(=O)(O)OC[C@H]2O[C@@H](n3ccc(=O)[nH]c3=O)[C@H](OC)[C@@H]2OP(=O)(O)OC[C@H]2O[C@@H](n3ccc(=O)[nH]c3=O)[C@H](OC)[C@@H]2OP(=O)(O)OC[C@H]2O[C@@H](n3ccc(=O)[nH]c3=O)[C@H](OC(=O)NCCCCN)[C@@H]2OP(=O)(O)OC[C@H]2O[C@@H](n3ccc(N)nc3=O)[C@H](OC)[C@@H]2OP(=O)(O)OC[C@H]2O[C@@H](n3ccc(N)nc3=O)[C@H](OC)[C@@H]2OP(=O)(O)OC[C@H]2O[C@@H](n3cnc4c(=O)[nH]c(N)nc43)[C@H](OC)[C@@H]2OP(=O)(O)OC[C@H]2O[C@@H](n3cnc4c(=O)[nH]c(N)nc43)[C@H](OC)[C@@H]2O)[C@@H](COP(=O)(O)O[C@H]2[C@@H](OC)[C@H](n3ccc(N)nc3=O)O[C@@H]2COP(=O)(O)O[C@H]2[C@@H](OC)[C@H](n3cnc4c(N)ncnc43)O[C@@H]2COP(=O)(O)O[C@H]2[C@@H](OC(=O)NCCCCN)[C@H](n3ccc(=O)[nH]c3=O)O[C@@H]2COP(=O)(O)O[C@H]2[C@@H](OC)[C@H](n3cnc4c(=O)[nH]c(N)nc43)O[C@@H]2CO)O[C@H]1n1ccc(N)nc1=O`: the thermal shift (ΔTm) with Nucleic Acid [5] was determined as 14 °C. Moreover, the Tm in the data set with Nucleic Acid [1] came to 61 °C.
